{"data": "Measured values gathered from unrelated publications", "Cathepsin F": "Cathepsin F (Homo sapiens, UniProt Q9UBX1)", "ABHD6": "Monoacylglycerol lipase ABHD6 (ABHD6, Homo sapiens, UniProt Q9BV23)", "HTR5A": "5-hydroxytryptamine receptor 5A (HTR5A, Homo sapiens, UniProt P47898)", "note": "Protocols differ between the studies behind these lines."}
{"SMILES": "COCc1c(-c2cc3cc(C)cc(OC)c3s2)c2c(N)ncnn2c1CN1CCNC(=O)C1", "target": "Mitogen-activated protein kinase kinase kinase 19 (MAP3K19, Homo sapiens, UniProt Q56UN5)", "effect on": "cell-free assay", "method": "competition with immobilised ligand", "concentration": "1 µM", "inhibition": "89%"}
{"SMILES": "CCOC(=O)c1ccc(OC(=O)CCCCCNC(=N)N)cc1", "target": "Cathepsin F", "effect on": "enzyme activity", "mode": "inhibitor", "concentration": "10 µM", "inhibition": "2%"}
{"SMILES": "CN(CCN1CCC(OC(=O)Nc2ccccc2-c2ccccc2)CC1)C(=O)c1ccc(CN2CCC(C(N)=O)CC2)cc1", "target": "D(4) dopamine receptor (DRD4, Homo sapiens, UniProt P21917)", "effect on": "ligand displacement", "method": "radioligand", "concentration": "1 µM", "inhibition": "-4%"}
{"SMILES": "Cc1ccccc1N(C)C(=O)Oc1nsnc1N1CCCCC1", "target": "ABHD6", "effect on": "enzyme activity", "mode": "inhibitor", "method": "fluorescence", "concentration": "1 µM", "setting": "lysate", "inhibition": "17%"}
{"SMILES": "CN(C)C(=O)COC(=O)Cc1ccc(OC(=O)c2ccc(NC(=N)N)cc2)cc1", "target": "Cathepsin F", "effect on": "enzyme activity", "mode": "inhibitor", "concentration": "10 µM", "inhibition": "0%"}
{"SMILES": "C#Cc1n[nH]c2c(-c3cn([C@@H](C)c4ccccn4)c(=O)[nH]c3=O)cc(F)cc12", "target": "Calcium/calmodulin-dependent protein kinase type 1 (CAMK1, Homo sapiens, UniProt Q14012)", "effect on": "enzyme activity", "mode": "inhibitor", "concentration": "0.1 µM", "inhibition": "5.7%"}
{"SMILES": "C[C@H](C(=O)N[C@H]1COc2ccccc2[C@@H]1S(C)(=O)=O)c1ccc(F)cc1", "target": "D(4) dopamine receptor (DRD4, Homo sapiens, UniProt P21917, del265-296)", "effect on": "cell-free assay", "concentration": "10 µM", "inhibition": "10%"}
{"SMILES": "C#Cc1n[nH]c2c(-c3cn([C@@H](C)c4ccccc4)c(=O)[nH]c3=O)cc(F)cc12", "target": "RAC-beta serine/threonine-protein kinase (AKT2, Homo sapiens, UniProt P31751)", "effect on": "enzyme activity", "mode": "inhibitor", "concentration": "0.1 µM", "inhibition": "4%"}
{"SMILES": "Cn1cc(-c2cccc(N3CCc4c(sc5c4CC(C)(C)C5)C3=O)c2CO)cc(Nc2ccncn2)c1=O", "target": "Beta-adrenergic receptor kinase 1 (GRK2, Homo sapiens, UniProt P25098)", "effect on": "enzyme activity", "mode": "inhibitor", "concentration": "1 µM", "inhibition": "14%"}
{"SMILES": "CN(C(=O)Oc1nsnc1N1CCCCC1)c1ccc(C#N)cc1", "target": "ABHD6", "effect on": "enzyme activity", "mode": "inhibitor", "method": "fluorescence", "concentration": "1 µM", "setting": "lysate", "inhibition": "15%"}
{"SMILES": "N=C(N)c1ccc2cc(OC(=O)c3ccc(N=C(N)N)cc3)ccc2c1", "target": "Cathepsin F", "effect on": "enzyme activity", "mode": "inhibitor", "concentration": "10 µM", "inhibition": "0%"}
{"SMILES": "COc1cc2c3c(c1OC)-c1cc4c(cc1CC3N(C)CC2)OCO4 (racemic)", "target": "HTR5A", "effect on": "ligand displacement", "method": "radioligand", "concentration": "10 µM", "inhibition": "92.8%"}
{"SMILES": "Cn1cc(-c2cc(F)cc(N3CCn4c(cc5c4CCCC5)C3=O)c2CO)cc(Nc2ccc(N3CCN(C4COC4)CC3)cn2)c1=O", "target": "Casein kinase II subunit alpha (CSNK2A1, Homo sapiens, UniProt P68400)", "effect on": "enzyme activity", "mode": "inhibitor", "concentration": "0.1 µM", "inhibition": "18%"}
{"SMILES": "CCN(CC)CCCC[C@H](NC(=O)[C@H](CC(C)C)NC(=O)[C@H](C)NC(=O)[C@H](Cc1ccccc1)NC(=O)c1ccc(C(C)(C)C)cc1)C(=O)N[C@@H](CO)C(=O)OC", "target": "HTR5A", "effect on": "ligand displacement", "method": "radioligand", "concentration": "10 µM", "inhibition": "7%"}
